Shown are actives, neighbours in structure and some others; about 12% of the full set was active somewhere.
Arbovirus inh: antivirals against arbovirus infection, primary screen, cell-based, full library, 10K replicate subset. arbovirus infection cell-based antiviral screen. inhibition, % at 10 µM. actives 0.37% (n = 200,000). AID 1251, 2008; in the data active = inhibition above about 30%
CHOP inhibitor: inhibitors of CHOP promoter induction, primary screen, cell-based, unfolded protein response, luciferase reporter; CHO-K1 CHOP-promoter luciferase, tunicamycin-induced, 15-18 h; inhibition, % at 10 µM; actives 3.8% (n = 220,000);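 active = compounds that reduced the stress-induced luciferase reporter signal by more than about 70% of percent inhibition, limit read from the data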;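 also: 0% = tunicamycin plus vehicle and 100% = wells without tunicamycin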
Wee1 stabilizer: Wee1 degradation inhibitors, primary screen, cell-based, HeLa, Wee1K328M-luciferase, luminescence; actives 1.2% (n = 220,000); Wee1-like protein kinase (Homo sapiens), P30291; AID 1321, 2008; HeLa Luc-Wee1K328M stability; 100% = proteasome inhibitor MG132 effect; reporter increase, % at 5 µM;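 active = activation above the mean of all tested compounds plus 3 SD, set per screening run, cut at about 8.8% in these data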;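 also: cells exposed to compound for 20 h before luminescence read; 0% = DMSO alone and 100% = MG132 at 30 µM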
Target sequence (P30291 whole entry K328M): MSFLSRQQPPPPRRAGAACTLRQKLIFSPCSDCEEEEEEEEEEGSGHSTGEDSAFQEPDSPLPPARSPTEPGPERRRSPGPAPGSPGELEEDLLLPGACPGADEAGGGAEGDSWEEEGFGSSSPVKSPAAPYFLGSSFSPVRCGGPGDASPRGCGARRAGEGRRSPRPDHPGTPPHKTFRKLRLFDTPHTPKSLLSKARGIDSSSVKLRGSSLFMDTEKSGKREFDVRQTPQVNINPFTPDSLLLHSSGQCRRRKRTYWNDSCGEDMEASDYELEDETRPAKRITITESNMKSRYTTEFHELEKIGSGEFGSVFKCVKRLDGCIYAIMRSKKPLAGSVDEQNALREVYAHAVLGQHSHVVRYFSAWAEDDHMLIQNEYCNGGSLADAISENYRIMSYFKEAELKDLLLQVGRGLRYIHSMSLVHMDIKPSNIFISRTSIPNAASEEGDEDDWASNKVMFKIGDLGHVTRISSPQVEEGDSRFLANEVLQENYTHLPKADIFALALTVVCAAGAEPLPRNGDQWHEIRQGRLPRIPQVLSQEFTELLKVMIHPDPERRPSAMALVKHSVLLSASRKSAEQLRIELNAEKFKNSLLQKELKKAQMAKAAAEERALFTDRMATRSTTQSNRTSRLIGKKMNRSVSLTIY
Rad51 HR inh: human RAD51 strand exchange inhibitors, primary screen, biochemical, fluorescence; DNA repair protein RAD51 homolog 1 (Homo sapiens), Q06609; hRad51 DNA strand exchange, fluorescence dequenching; inhibition, % at 10 µM; actives 0.085% (n = 200,000); AID 1385, 2008;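 active = inhibition above 40% at the single screening dose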;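 also: 0% = DMSO control wells and 100% = blanks with heterologous ssDNA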
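Assay system: Human Rad51 nucleoprotein filaments preassembled on unlabelled ssDNA | Reagent: Donor/quencher-labelled 47-bp dsDNA substrate | Doses: One concentration, 10 µM final | Times: 37 °C 15-min filament assembly, 30-min compound preincubation, 15-min exchange | Technique: Fluorescein emission 520 nm, excitation 485 nm | Benchmarks: Plate control and blank wells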
L major viab: Leishmania major promastigote growth inhibition, primary screen; inhibition, % at 10 µM; actives 9% (n = 200,000); AID 1063, 2008; Leishmania major promastigotes, resazurin fluorescence viability;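 also: promastigotes grown with compound for 44 hours at 28 °C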
PKD1 kinase inh: inhibitors of human PKD1 kinase, biochemical, fluorescence polarization | Serine/threonine-protein kinase D1 (Homo sapiens), Q15139 | PKD1 kinase fluorescence polarization assay | inhibition, % (no concentration beside the values) | actives 0.056% (n = 200,000)
* hit, by the source's call; · = no result given. Rule as the data show it, unless noted: active = inhibition above about 50%; inactive = the rest.

SMILES	Arbovirus inh	CHOP inhibitor	Wee1 stabilizer	Rad51 HR inh	L major viab	PKD1 kinase inh
CC(C)c1ccc(NC(=O)NC2CCN(CC(=O)Nc3cccc4ccccc34)CC2)cc1	-20.5	45.5	1.3	·	58.5*	-5.9
CCOP(=O)(Nc1ccc2oc(=O)c3ccccc3c2c1)OCC	·	24.0	-0.5	·	·	·
Cc1ccc(NC(=O)Nc2cccc([N+](=O)[O-])c2)cc1F	12.9	64.5	-0.6	4.3	53.4*	-6.0
Cc1cc(C)c2nc(SC(C)C(=O)NCC(=O)Nc3ccc(F)c(F)c3F)cc(C)c2c1 (configuration not stated)	-5.4	91.5*	-3.9	2.0	0.5	-3.2
COCCCNC(=O)Cn1c(=O)n(CCCCCC(=O)Nc2ccccc2)c(=O)c2sccc21	4.4	-9.4	-0.6	7.7	50.2*	-4.7
O=S(=O)(Cc1noc(-c2ccccc2Cl)n1)c1ccccn1	·	-15.5	3.3	1.6	·	·
c1ccc(CNc2ccc(CNc3ncn[nH]3)cc2)cc1	-5.0	11.2	0.2	-3.9	64.3*	1.7
C=CCn1c(=O)c(C(=O)Nc2ccccc2OC)c(O)c2ccccc21	4.7	·	·	·	·	·
O=C(COc1ccc(Cl)cc1)NCc1nnc(SCC(=O)Nc2ccccc2F)o1	3.3	12.3	-0.4	1.3	6.2	-7.3
COc1ccc(C(CNC(=O)c2cncc(Br)c2)N(C)C)cc1 (configuration not stated)	-0.7	9.6	-0.3	6.1	-1.2	-2.8
COc1ccc(-c2cc(C(=O)N3CCN(C(c4ccccc4)c4ccccc4)CC3)no2)cc1	17.9	·	1.0	-4.5	3.2	2.2
CCC(C)[C@H]1CNC(=S)N1CCc1cccc2ccccc12 (some centres not stated)	·	15.4	·	-1.6	·	·
CC(C)CCN1CCN(CC(c2ccccc2)c2ccccc2)CC1CCO (configuration not stated)	-10.5	31.3	-0.9	5.0	90.9*	-0.5
CC(=O)c1ccc(O)c(CC=C(C)C)c1O	·	·	·	-2.0	·	·
Cc1ccsc1-c1nc(CN2CCCC2c2ccc(F)cc2)c(C)o1 (configuration not stated)	2.7	29.2	-2.1	-130.4	14.2	-5.3
NC(=O)c1ccc(NC(=O)COC(=O)C2CC(=O)N(Cc3ccccc3)C2)cc1 (configuration not stated)	8.5	3.0	-3.4	6.1	-1.1	-0.1
COCCN1C(=O)/C(=C/c2ccc(Oc3ccc([N+](=O)[O-])cn3)c(OC)c2)SC1=Nc1ccccc1	32.2*	9.7	-0.7	-8.4	100.3*	-2.9
Cc1nccn1-c1cc(C(C)(C)C)nc2c(-c3ccccc3)cnn12	1.9	79.5*	-0.9	-6.8	66.8*	-5.3
CC(C)c1ccc(/C=C/C(=O)Nc2nncs2)cc1	0.9	47.6	9.5*	21.6	-5.6	7.2
Cc1ccc(CSCC(=O)Nc2c(C)n(C)n(-c3ccccc3)c2=O)cc1	-2.8	2.9	-3.3	-0.6	61.5*	5.8
C/C(=N\NC(=O)c1ccc(NS(=O)(=O)c2cccs2)cc1)c1ccc(O)cc1O	·	24.2	-0.9	15.7	·	·
Cc1nn(-c2ccccc2)c(Cl)c1/C=N/NC(=O)c1cccc(S(=O)(=O)N2CCCC2)c1	-3.1	24.7	-3.9	6.9	-7.5	-3.0
CC(C)(C)c1ccc(/C=N/NC(=S)Nc2cccnc2)cc1	-5.0	13.3	-1.0	-7.5	16.6	-6.0
CCOc1ccc(NC(=S)NN2C(C)CCCC2C)cc1 (configuration not stated)	3.0	-1.3	2.0	1.7	51.2*	-0.1
c1ccc(COc2ccc(OCCCNC3CCCC3)cc2)cc1	-49.4	51.9	0.3	-3.1	100.2*	-6.3
SMILES	Arbovirus inh	CHOP inhibitor	Wee1 stabilizer	Rad51 HR inh	L major viab	PKD1 kinase inh
COC(=O)C1=C(C(=O)OC)[C@@H]2N(Cc3ccccc3)c3ccccc3[C@@]23C[C@@H](CO)N(C(=O)NC2CCCC2)C3=N1	·	-20.7	·	-7.6	·	·
Cc1ccc(C(=O)NCC(=O)OCC(=O)Nc2ccccc2C#N)s1	2.9	-5.3	-1.8	-5.0	-2.6	2.6
Cc1cc(C)nc(N/N=C/C2=C(N3CCOCC3)C(=C\c3ccc(Cl)cc3)/CC2)n1	1.7	9.8	1.8	-3.8	30.4	-1.6
O=C(Nc1ccccc1N1CCOCC1)c1ccc(Br)o1	8.2	48.9	1.5	-1.4	-1.3	7.0
CSc1ccc(-c2nnn(CC(=O)NCc3ccccc3)n2)cc1	-15.8	62.2	-0.6	·	-4.8	-3.3
CCCC(=O)NC(c1ccc(N(C)C)cc1)c1c(O)ccc2ccccc12 (configuration not stated)	4.9	13.9	-1.8	·	100.3*	8.5
Cc1sc(NC(=O)/C=C/c2ccc(C(C)C)cc2)c(C#N)c1C	-17.7	46.7	-0.3	-10.7	-0.4	-12.0
Cc1ccccc1SC1CCN(Cc2nc(C3CC3)no2)CC1	8.5	23.1	-2.5	-62.6	15.8	-4.5
COc1ccc2[nH]c(=O)c(-c3noc(-c4ccccc4)n3)cc2c1	-5.8	88.4*	1.8	5.3	45.0	15.6
COc1nc(NCc2ccco2)nc(NC2CCCCC2)n1	-1.2	-15.5	6.4	-6.4	18.9	2.8
Cc1nn(-c2ccccc2)c2sc(C(=O)NNC(=O)COc3ccccc3)cc12	-6.0	-27.8	0.3	0.0	-6.3	-3.8
CCOC(=O)c1ccccc1NC(=O)c1cc(S(=O)(=O)N2CCOCC2)ccc1F	-5.6	17.1	-1.8	-5.4	-1.4	6.9
COc1ccc(C(C(=O)NC(C)(C)C)N(Cc2cccs2)C(=O)CCC(=O)Nc2cc(C)on2)cc1 (configuration not stated)	-3.4	-16.2	0.9	11.3	97.0*	-12.2
Cc1ccc(C(=O)N/C(=C\c2ccc3c(c2)OCO3)C(=O)Nc2ccc(C(=O)O)cc2)cc1	3.2	-8.3	1.7	-1.4	-8.3	0.7
CCOC(=O)c1ccc(NC(=S)NCCCN2CCCCC2)cc1	-4.4	42.3	-0.4	-8.7	19.9	0.0
COc1ccccc1C(=O)Nc1nc(-c2ccc(S(=O)(=O)N3CCOCC3)cc2)cs1	-1.6	92.4*	-1.7	3.0	23.4	-4.7
CC1CCc2cc(F)ccc2N1C(=O)c1cnc2sccn2c1=O (configuration not stated)	-0.2	78.5*	5.0	-1.6	-7.1	12.9
COc1cccc(OCc2nnc(SCC(=O)NCc3ccco3)n2C)c1	11.4	13.9	-0.5	-2.8	-2.5	-2.4
NC(=NCCC[C@H](N)C(=O)O)NO	·	2.6	·	·	·	·
Cc1ccc2c(c1)C(c1ccc(N3CCOCC3)cc1)=NNC(c1cccs1)=N2	6.2	-12.1	1.0	-4.2	85.9*	-1.9
CCN(CC)CCCNC(=O)C1c2ccccc2C(=O)N(CCOC)C1c1ccc(F)cc1 (configuration not stated)	4.6	-2.3	-0.1	-1.4	35.2	-4.0
COc1ccc(-c2n[nH]c(=S)n2C2CCCCC2)cc1	4.5	60.2	-2.2	10.9	-3.0	-5.5
CC(C)CCn1c(O)c(N=NC(=O)c2ccco2)c2ccccc21	-4.4	83.1*	-0.9	17.8	-1.1	0.8
